From ChEMBL document CHEMBL1147403, “MexAB-OprM specific efflux pump inhibitors in Pseudomonas aeruginosa. Part 3: Optimization of potency in the pyridopyrimidine series through the application of a pharmacophore model” (2004)

tested on: Pseudomonas aeruginosa; test: Intrinsic antibacterial activity against Pseudomonas aeruginosa; format: functional
How it was run: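 Tested alone for antibacterial activity against P. aeruginosa PAM1723, a strain that overexpresses the MexAB-OprM pump and has MexCD-OprJ and MexEF-OprN genetically disrupted; MIC in µg/mL.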

Compound	MIC [µg/mL]
CC(C)c1csc(CCc2ccn3c(=O)c(/C=C/C(=O)O)c(N4CCN(C)CC4)nc3c2)n1	> 320
CC(C)c1csc(CCc2ccn3c(=O)c(/C=C/C(=O)O)c(N4CCCC4)nc3c2)n1	> 320
CC(C)c1csc(CCc2ccn3c(=O)c(/C=C/C(=O)O)c(N4CCCCC4)nc3c2)n1	> 320
CC(C)c1csc(CCc2ccn3c(=O)c(/C=C/C(=O)O)c(N4CCC(CO)CC4)nc3c2)n1	> 320
CC(C)c1csc(CCc2ccn3c(=O)c(/C=C/C(=O)O)c(N4CCCN(C)CC4)nc3c2)n1	> 320
CCCC(CC)Nc1nc2cc(CCc3nc(C(C)C)cs3)ccn2c(=O)c1/C=C/C(=O)O (stereo not drawn)	> 320
CC(C)c1csc(/C=C/c2cccc(NC(=O)Cc3ccccc3C(=O)O)c2)n1	> 320
CC(C)c1csc(CCc2ccn3c(=O)c(/C=C/C(=O)O)c(N4CCCCC4CO)nc3c2)n1 (stereo not drawn)	> 320
CC(C)c1csc(CCc2ccn3c(=O)c(/C=C/C(=O)O)c(N4CCCC(CO)C4)nc3c2)n1 (stereo not drawn)	> 320
CC(C)c1csc(CCc2ccn3c(=O)c(/C=C/c4nn[nH]n4)c(N4CCCC(O)C4)nc3c2)n1 (stereo not drawn)	> 320
CC(C)c1csc(CCc2ccn3c(=O)c(/C=C/C(=O)O)c(N[C@H]4CC[C@H](O)CC4)nc3c2)n1	> 320
CC(C)c1csc(CCc2ccn3c(=O)c(/C=C/C(=O)O)c(N4CCC(N(C)C)CC4)nc3c2)n1	> 320
CC(C)c1csc(CCc2ccn3c(=O)c(/C=C/C(=O)O)c(N4CCC(OC(N)=O)CC4)nc3c2)n1	> 320
CC(C)c1csc(CCc2ccn3c(=O)c(/C=C/C(=O)O)c(NCCc4ccncc4)nc3c2)n1	> 320

tested on: Pseudomonas aeruginosa; test: Minimum inhibitory concentration Pseudomonas aeruginosa in presence of LVFX substrate, (100% growth inhibition); format: functional
How it was run: (§1)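 Potentiation of levofloxacin (LVFX), a MexAB-OprM substrate, against P. aeruginosa PAM1723 (MexAB-OprM overexpressed; MexCD-OprJ and MexEF-OprN genetically disrupted). Value is the inhibitor concentration (µg/mL) giving 4-fold (MPC4) or 8-fold (MPC8) potentiation.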

Compound	MPC4 [µg/mL]
CC(C)c1csc(CCc2ccn3c(=O)c(/C=C/C(=O)O)c(N4CCN(C)CC4)nc3c2)n1	8
CC(C)c1csc(CCc2ccn3c(=O)c(/C=C/C(=O)O)c(N4CCCC4)nc3c2)n1	2
CC(C)c1csc(CCc2ccn3c(=O)c(/C=C/C(=O)O)c(N4CCCCC4)nc3c2)n1	0.5
CC(C)c1csc(CCc2ccn3c(=O)c(/C=C/C(=O)O)c(N4CCC(CO)CC4)nc3c2)n1	1
CC(C)c1csc(CCc2ccn3c(=O)c(/C=C/C(=O)O)c(N4CCCN(C)CC4)nc3c2)n1	8
CCCC(CC)Nc1nc2cc(CCc3nc(C(C)C)cs3)ccn2c(=O)c1/C=C/C(=O)O (stereo not drawn)	2
CC(C)c1csc(/C=C/c2cccc(NC(=O)Cc3ccccc3C(=O)O)c2)n1	1
CC(C)c1csc(CCc2ccn3c(=O)c(/C=C/C(=O)O)c(N4CCCCC4CO)nc3c2)n1 (stereo not drawn)	8
CC(C)c1csc(CCc2ccn3c(=O)c(/C=C/C(=O)O)c(N4CCCC(CO)C4)nc3c2)n1 (stereo not drawn)	2
CC(C)c1csc(CCc2ccn3c(=O)c(/C=C/c4nn[nH]n4)c(N4CCCC(O)C4)nc3c2)n1 (stereo not drawn)	0.5
CC(C)c1csc(CCc2ccn3c(=O)c(/C=C/C(=O)O)c(N[C@H]4CC[C@H](O)CC4)nc3c2)n1	16
CC(C)c1csc(CCc2ccn3c(=O)c(/C=C/C(=O)O)c(N4CCC(N(C)C)CC4)nc3c2)n1	32
CC(C)c1csc(CCc2ccn3c(=O)c(/C=C/C(=O)O)c(N4CCC(OC(N)=O)CC4)nc3c2)n1	2
CC(C)c1csc(CCc2ccn3c(=O)c(/C=C/C(=O)O)c(NCCc4ccncc4)nc3c2)n1	8

tested on: Pseudomonas aeruginosa; test: Minimum inhibitory concentration against Pseudomonas aeruginosa in presence of LVFX substrate, (100% growth inhibition); format: functional; how it was run: as §1

Compound	MPC8 [µg/mL]
CC(C)c1csc(CCc2ccn3c(=O)c(/C=C/C(=O)O)c(N4CCN(C)CC4)nc3c2)n1	32
CC(C)c1csc(CCc2ccn3c(=O)c(/C=C/C(=O)O)c(N4CCCC4)nc3c2)n1	8
CC(C)c1csc(CCc2ccn3c(=O)c(/C=C/C(=O)O)c(N4CCCCC4)nc3c2)n1	4
CC(C)c1csc(CCc2ccn3c(=O)c(/C=C/C(=O)O)c(N4CCC(CO)CC4)nc3c2)n1	8
CC(C)c1csc(CCc2ccn3c(=O)c(/C=C/C(=O)O)c(N4CCCN(C)CC4)nc3c2)n1	128
CCCC(CC)Nc1nc2cc(CCc3nc(C(C)C)cs3)ccn2c(=O)c1/C=C/C(=O)O (stereo not drawn)	16
CC(C)c1csc(/C=C/c2cccc(NC(=O)Cc3ccccc3C(=O)O)c2)n1	2
CC(C)c1csc(CCc2ccn3c(=O)c(/C=C/C(=O)O)c(N4CCCCC4CO)nc3c2)n1 (stereo not drawn)	64
CC(C)c1csc(CCc2ccn3c(=O)c(/C=C/C(=O)O)c(N4CCCC(CO)C4)nc3c2)n1 (stereo not drawn)	16
CC(C)c1csc(CCc2ccn3c(=O)c(/C=C/c4nn[nH]n4)c(N4CCCC(O)C4)nc3c2)n1 (stereo not drawn)	4
CC(C)c1csc(CCc2ccn3c(=O)c(/C=C/C(=O)O)c(N[C@H]4CC[C@H](O)CC4)nc3c2)n1	>64
CC(C)c1csc(CCc2ccn3c(=O)c(/C=C/C(=O)O)c(N4CCC(N(C)C)CC4)nc3c2)n1	>128
CC(C)c1csc(CCc2ccn3c(=O)c(/C=C/C(=O)O)c(N4CCC(OC(N)=O)CC4)nc3c2)n1	16
CC(C)c1csc(CCc2ccn3c(=O)c(/C=C/C(=O)O)c(NCCc4ccncc4)nc3c2)n1	64

tested on: Pseudomonas aeruginosa; test: Minimum inhibitory concentration against Pseudomonas aeruginosa in presence of aztreonam substrate and with 0.125% human serum albumin, (100% growth inhibition); format: functional
How it was run: (§2)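 Potentiation of aztreonam, a MexAB-OprM substrate, against P. aeruginosa PAM1723 (MexAB-OprM overexpressed; MexCD-OprJ and MexEF-OprN genetically disrupted). Run without HSA and with 0.125% human serum albumin. Value is the inhibitor concentration (µg/mL) giving 8-fold potentiation (MPC8).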

Compound	MPC8 [µg/mL]
CC(C)c1csc(CCc2ccn3c(=O)c(/C=C/C(=O)O)c(N4CCN(C)CC4)nc3c2)n1	32
CC(C)c1csc(CCc2ccn3c(=O)c(/C=C/C(=O)O)c(N4CCCC4)nc3c2)n1	8
CC(C)c1csc(CCc2ccn3c(=O)c(/C=C/C(=O)O)c(N4CCCCC4)nc3c2)n1	8
CC(C)c1csc(CCc2ccn3c(=O)c(/C=C/C(=O)O)c(N4CCC(CO)CC4)nc3c2)n1	16
CC(C)c1csc(CCc2ccn3c(=O)c(/C=C/C(=O)O)c(N4CCCN(C)CC4)nc3c2)n1	128
CCCC(CC)Nc1nc2cc(CCc3nc(C(C)C)cs3)ccn2c(=O)c1/C=C/C(=O)O (stereo not drawn)	32
CC(C)c1csc(/C=C/c2cccc(NC(=O)Cc3ccccc3C(=O)O)c2)n1	16
CC(C)c1csc(CCc2ccn3c(=O)c(/C=C/C(=O)O)c(N4CCCCC4CO)nc3c2)n1 (stereo not drawn)	64
CC(C)c1csc(CCc2ccn3c(=O)c(/C=C/C(=O)O)c(N4CCCC(CO)C4)nc3c2)n1 (stereo not drawn)	16
CC(C)c1csc(CCc2ccn3c(=O)c(/C=C/c4nn[nH]n4)c(N4CCCC(O)C4)nc3c2)n1 (stereo not drawn)	4
CC(C)c1csc(CCc2ccn3c(=O)c(/C=C/C(=O)O)c(N[C@H]4CC[C@H](O)CC4)nc3c2)n1	>64
CC(C)c1csc(CCc2ccn3c(=O)c(/C=C/C(=O)O)c(N4CCC(N(C)C)CC4)nc3c2)n1	128
CC(C)c1csc(CCc2ccn3c(=O)c(/C=C/C(=O)O)c(N4CCC(OC(N)=O)CC4)nc3c2)n1	16
CC(C)c1csc(CCc2ccn3c(=O)c(/C=C/C(=O)O)c(NCCc4ccncc4)nc3c2)n1	32

tested on: Pseudomonas aeruginosa; test: Minimum inhibitory concentration against Pseudomonas aeruginosa in presence of aztreonam substrate and with out human serum albumin, (100% growth inhibition); format: functional; how it was run: as §2

Compound	MPC8 [µg/mL]
CC(C)c1csc(CCc2ccn3c(=O)c(/C=C/C(=O)O)c(N4CCN(C)CC4)nc3c2)n1	16
CC(C)c1csc(CCc2ccn3c(=O)c(/C=C/C(=O)O)c(N4CCCC4)nc3c2)n1	8
CC(C)c1csc(CCc2ccn3c(=O)c(/C=C/C(=O)O)c(N4CCCCC4)nc3c2)n1	4
CC(C)c1csc(CCc2ccn3c(=O)c(/C=C/C(=O)O)c(N4CCC(CO)CC4)nc3c2)n1	16
CC(C)c1csc(CCc2ccn3c(=O)c(/C=C/C(=O)O)c(N4CCCN(C)CC4)nc3c2)n1	128
CCCC(CC)Nc1nc2cc(CCc3nc(C(C)C)cs3)ccn2c(=O)c1/C=C/C(=O)O (stereo not drawn)	32
CC(C)c1csc(/C=C/c2cccc(NC(=O)Cc3ccccc3C(=O)O)c2)n1	2
CC(C)c1csc(CCc2ccn3c(=O)c(/C=C/C(=O)O)c(N4CCCCC4CO)nc3c2)n1 (stereo not drawn)	64
CC(C)c1csc(CCc2ccn3c(=O)c(/C=C/C(=O)O)c(N4CCCC(CO)C4)nc3c2)n1 (stereo not drawn)	16
CC(C)c1csc(CCc2ccn3c(=O)c(/C=C/c4nn[nH]n4)c(N4CCCC(O)C4)nc3c2)n1 (stereo not drawn)	4
CC(C)c1csc(CCc2ccn3c(=O)c(/C=C/C(=O)O)c(N[C@H]4CC[C@H](O)CC4)nc3c2)n1	>64
CC(C)c1csc(CCc2ccn3c(=O)c(/C=C/C(=O)O)c(N4CCC(N(C)C)CC4)nc3c2)n1	128
CC(C)c1csc(CCc2ccn3c(=O)c(/C=C/C(=O)O)c(N4CCC(OC(N)=O)CC4)nc3c2)n1	16
CC(C)c1csc(CCc2ccn3c(=O)c(/C=C/C(=O)O)c(NCCc4ccncc4)nc3c2)n1	16

organism: Rattus norvegicus; test: Serum protein binding of compound was evaluated using rat serum; format: functional

Compound	Binding [%]
CC(C)c1csc(CCc2ccn3c(=O)c(/C=C/C(=O)O)c(N4CCN(C)CC4)nc3c2)n1	67.8
CC(C)c1csc(/C=C/c2cccc(NC(=O)Cc3ccccc3C(=O)O)c2)n1	>98
CC(C)c1csc(CCc2ccn3c(=O)c(/C=C/C(=O)O)c(N4CCCC(CO)C4)nc3c2)n1 (stereo not drawn)	91.5
